Source: ChEMBL document CHEMBL1128460, “Design, synthesis, and structure-activity relationships of a new series of alpha-adrenergic agonists: spiro[(1,3-diazacyclopent-1-ene)-5,2'-(1',2',3',4'- tetrahydronaphthalene)]” (J Med Chem, 1995)

Key:
[1] = molecular target: T1, Alpha-2A adrenergic receptor (Homo sapiens, UniProt P08913); assay: Binding affinity towards Alpha-2A adrenergic receptor in human platelets using [3H]RX-821002 as radioligand
T1 sequence (P08913 whole entry): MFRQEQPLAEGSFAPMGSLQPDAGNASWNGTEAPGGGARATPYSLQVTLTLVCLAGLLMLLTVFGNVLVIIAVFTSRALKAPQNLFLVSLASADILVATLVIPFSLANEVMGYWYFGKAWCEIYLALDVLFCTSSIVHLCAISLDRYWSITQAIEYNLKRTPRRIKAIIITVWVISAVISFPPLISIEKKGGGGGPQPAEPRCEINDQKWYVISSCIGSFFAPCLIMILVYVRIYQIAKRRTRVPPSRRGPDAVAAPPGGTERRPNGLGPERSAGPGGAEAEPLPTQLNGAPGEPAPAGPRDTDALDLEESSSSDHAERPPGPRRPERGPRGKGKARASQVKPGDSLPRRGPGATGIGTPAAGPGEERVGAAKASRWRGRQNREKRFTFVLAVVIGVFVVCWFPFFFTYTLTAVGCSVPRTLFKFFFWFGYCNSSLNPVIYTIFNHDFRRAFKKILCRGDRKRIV
Outline: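 Human platelet membranes with [3H]RX821002 (1.5 nM), nonspecific binding with phentolamine (10 µM). Displacement at nine concentrations spanning 3 orders of magnitude, IC50 by log-probit analysis, converted to Ki using Scatchard Kd. ≥3 independent duplicate experiments.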

[2] = molecular target: T2, Alpha-2B adrenergic receptor (Rattus norvegicus, UniProt P19328); assay: Binding affinity towards Alpha-2B adrenergic receptor in neonatal rat lung using [3H]-RX-821002 as radioligand
T2 sequence (P19328 whole entry): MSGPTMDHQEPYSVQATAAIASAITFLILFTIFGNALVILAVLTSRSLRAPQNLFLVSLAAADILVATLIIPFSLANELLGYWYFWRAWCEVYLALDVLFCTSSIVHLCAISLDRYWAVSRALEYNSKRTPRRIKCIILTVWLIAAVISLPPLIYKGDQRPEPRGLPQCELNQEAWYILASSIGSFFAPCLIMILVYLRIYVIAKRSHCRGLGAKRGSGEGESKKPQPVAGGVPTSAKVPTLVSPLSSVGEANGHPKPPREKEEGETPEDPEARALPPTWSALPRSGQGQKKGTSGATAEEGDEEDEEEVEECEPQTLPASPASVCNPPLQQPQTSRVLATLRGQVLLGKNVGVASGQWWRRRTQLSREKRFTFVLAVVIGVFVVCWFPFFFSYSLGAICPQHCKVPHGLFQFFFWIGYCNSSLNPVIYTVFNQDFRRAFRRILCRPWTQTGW
Outline: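 Neonatal rat lung membranes with [3H]RX821002 (0.5 nM), nonspecific binding with phentolamine (10 µM). Nine concentrations over 3 log units, IC50 by log-probit, Ki by Cheng–Prusoff with Scatchard-derived Kd. ≥3 independent experiments in duplicate.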

[3] = Ratio of C20 (pithed rat) to that of EC50 (saphenous vein); assay type: functional
[4] = molecular target: T3, Adrenergic receptor alpha (Rattus norvegicus) (UniProt P15823+P23944+P43140+P22086+P19328+P22909); assay: Alpha adrenergic activity was evaluated as maximal pressure response caused by agonist, expressed in mmHg (the maximum obtained with phenylephrine is 150 mmHg).; assay type: functional
Canis familiaris [5] = species: Canis familiaris; assay: Maximal contractile response obtained with the agonist (expressed as a percentage of the maximal contraction to phenylephrine in the dog saphenous vein); assay type: functional, Canis lupus familiaris
Outline: (§1)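 Vessel segments from mongrel dogs (15–25 kg) anesthetized with pentobarbital (30 mg/kg iv), mounted for isometric tension in physiological saline. Equilibrated 90 min with bath changes every 30 min, rauwolscine (10^-7 M) present throughout. Primed with KCl (100 mM), then phenylephrine (1 µM). Agonist concentration–response curves run at half-log steps, giving EC50 (µM) and Emax as % of phenylephrine maximum; mean ±SD.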

Canis familiaris [6] = species: Canis familiaris; assay: Effective concentration for the agonist in the isolated blood vessel using in vitro saphenous vein; assay type: functional; conditions: Canis lupus familiaris; outline: as §1
[7] = molecular target: T4, Adrenergic receptor alpha-1 (Rattus norvegicus, UniProt P15823+P23944+P43140); assay: Displacement of [3H]prazosin from rat cortex Alpha-1 adrenergic receptor
T4 sequence (P15823 whole entry): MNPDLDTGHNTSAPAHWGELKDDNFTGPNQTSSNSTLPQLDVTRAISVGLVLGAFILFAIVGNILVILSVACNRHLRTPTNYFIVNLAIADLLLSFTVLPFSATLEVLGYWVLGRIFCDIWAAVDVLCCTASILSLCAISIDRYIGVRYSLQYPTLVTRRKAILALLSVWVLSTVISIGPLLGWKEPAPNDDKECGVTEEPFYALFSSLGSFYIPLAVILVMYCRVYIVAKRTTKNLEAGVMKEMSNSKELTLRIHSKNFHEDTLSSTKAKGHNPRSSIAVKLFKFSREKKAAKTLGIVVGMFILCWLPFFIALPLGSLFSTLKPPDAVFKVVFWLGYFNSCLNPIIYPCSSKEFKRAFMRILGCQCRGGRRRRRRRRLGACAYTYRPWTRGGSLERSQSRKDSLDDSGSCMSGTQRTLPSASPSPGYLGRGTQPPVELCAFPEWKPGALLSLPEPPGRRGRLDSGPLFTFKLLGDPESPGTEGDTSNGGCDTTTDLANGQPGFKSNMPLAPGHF
T4 sequence (P23944 whole entry): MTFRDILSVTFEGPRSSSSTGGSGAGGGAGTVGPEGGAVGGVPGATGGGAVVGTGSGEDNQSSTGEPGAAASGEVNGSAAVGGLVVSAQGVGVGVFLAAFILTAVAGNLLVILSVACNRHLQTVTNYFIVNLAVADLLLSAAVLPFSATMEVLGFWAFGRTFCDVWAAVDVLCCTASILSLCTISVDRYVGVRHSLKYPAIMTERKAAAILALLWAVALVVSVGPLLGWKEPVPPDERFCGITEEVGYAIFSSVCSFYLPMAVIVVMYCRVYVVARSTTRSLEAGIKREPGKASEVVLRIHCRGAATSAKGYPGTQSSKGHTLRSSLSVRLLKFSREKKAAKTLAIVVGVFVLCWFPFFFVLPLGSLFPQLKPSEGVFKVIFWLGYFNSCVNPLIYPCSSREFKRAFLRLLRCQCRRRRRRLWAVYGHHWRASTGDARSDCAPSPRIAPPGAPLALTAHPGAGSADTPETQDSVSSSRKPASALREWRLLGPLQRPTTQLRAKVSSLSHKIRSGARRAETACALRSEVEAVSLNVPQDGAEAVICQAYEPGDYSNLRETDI
T4 sequence (P43140 whole entry): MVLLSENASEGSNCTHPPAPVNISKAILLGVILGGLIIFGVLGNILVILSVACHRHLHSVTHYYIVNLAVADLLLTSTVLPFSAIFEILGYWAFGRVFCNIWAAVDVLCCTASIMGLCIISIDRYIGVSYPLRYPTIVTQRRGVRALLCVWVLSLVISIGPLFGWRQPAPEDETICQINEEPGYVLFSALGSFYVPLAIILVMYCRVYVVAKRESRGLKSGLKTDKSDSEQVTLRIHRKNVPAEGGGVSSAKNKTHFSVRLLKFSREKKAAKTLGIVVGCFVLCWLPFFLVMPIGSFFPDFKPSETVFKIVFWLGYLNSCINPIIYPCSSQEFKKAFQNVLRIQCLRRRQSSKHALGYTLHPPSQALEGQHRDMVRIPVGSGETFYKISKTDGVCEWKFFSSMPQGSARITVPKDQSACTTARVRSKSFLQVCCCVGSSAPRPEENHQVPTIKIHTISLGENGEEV
Outline: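 Rat cortex membranes labelled with [3H]prazosin (0.3 nM), nonspecific binding with prazosin (10 µM). Nine drug concentrations spanning 3 log units, IC50 by log-probit analysis. Ki by Cheng–Prusoff using Kd from Scatchard saturation. At least three independent experiments in duplicate.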

[8] = Ratio of C20 obtained in the absence or presence of [C20 ( 0.1 mg of prazosin ) / C20 (control)]; assay type: functional
Outline: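 Pithed rats pretreated with tertatolol (100 mg/kg), then 10 min later with prazosin (100 µg/kg). Cumulative iv agonist doses given another 10 min later at 20 s intervals. Arterial pressure recorded, C20 (dose giving +20 mmHg) determined. Ratio calculated as C20(prazosin)/C20(control); 3–6 determinations.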

[9] = Ratio of C20 obtained in the absence or presence of [C20 (1 mg of yohimbine.) / C20 (control)]; assay type: functional
Outline: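 Pithed rat arterial pressure assay with tertatolol (100 mg/kg) pretreatment, then yohimbine (1 mg/kg) 10 min later. Cumulative iv agonist doses given at 20 s intervals after a further 10 min, C20 (+20 mmHg dose) obtained. Ratio expressed as C20(yohimbine)/C20(control); 3–6 determinations.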

[10] = molecular target: T3, Adrenergic receptor alpha (Rattus norvegicus); assay: Alpha adrenergic activity was evaluated as concentration (iv) which increases the arterial pressure by 20 mmHg in the pithed rat; assay type: functional, organism-based; conditions: Artery
Canis familiaris [11] = species: Canis familiaris; assay: Maximal contractile response obtained with the agonist (expressed as a percentage of the maximal contraction to phenylephrine in the dog femoral artery); assay type: functional, Canis lupus familiaris; outline: as §1
Canis familiaris [12] = species: Canis familiaris; assay: Effective concentration for the agonist in the isolated blood vessel using in vitro femoral artery; assay type: functional; conditions: Canis lupus familiaris; outline: as §1

SMILES	Ki [1] [nM]	Ki [2] [nM]	Ratio [3]	Max [4] [mmHg]	Emax (Canis familiaris [5])	EC50 (Canis familiaris [6]) [nM]	Ki [7] [nM]	Ratio [8]	Ratio [9]	C20 [10] [µg/kg]	Emax (Canis familiaris [11])	EC50 (Canis familiaris [12]) [nM]
COc1cccc2c1CC1(CC2)CNC=N1 (stereo not given)	51	99										
COc1ccc2c(c1)CC1(CC2)CN=CN1 (stereo not given)			0.21	106	49	7100	16000	3.9	6.9	1.5	0	
COc1ccc2c(c1)CC1(CC2)CNC=N1 (stereo not given)	18	193										
Fc1cccc2c1CC1(CC2)CN=CN1 (stereo not given)	12	152		131	99	2300	2500	0.6	1	4.6	75	57000
COc1cccc2c1CCC1(CNC=N1)C2 (stereo not given)	12	159										
Fc1ccc2c(c1)CC1(CC2)CN=CN1 (stereo not given)			0.71	108	67	11000		5	7.7	7.8	8	
COc1ccc2c(c1)CCC1(CN=CN1)C2 (stereo not given)			4.77	105	60	8800	29400	2.6	1.5	42	3	
COc1cccc2c1CC1(CC2)CN=CN1 (stereo not given)				139	100	500	16000	2	4.6	0.64	97	7200
Clc1ccc2c(c1)CCC1(CN=CN1)C2 (stereo not given)			1.05	120		6000		2.8		6.3	0	
FC(F)(F)c1ccc(Cl)c(NC2=NCCN2)c1	1560	179		73	81	5100	65800	33	2.2	10	22	4700
Cc1cc2c(cc1C)CC1(CC2)CN=CN1 (stereo not given)			14	72	64	2700		0.5	2.5	37	0	
NC1=NC2(CCc3cccc(Cl)c3C2)CO1 (stereo not given)	1.6	20		140	117	14	800	2	3	0.2	68	360
COc1ccc(SC)c2c1CC1(CC2)CN=CN1 (stereo not given)				136	98	180	600	75	45	0.003	96	290
Clc1cc(Cl)c2c(c1)CC1(CC2)CN=CN1 (stereo not given)	3	95		91	45	2000	700	9.5	3.1	19	10	21000
CC(C)c1ccc2c(c1)CC1(CC2)CN=CN1 (stereo not given)			57	66	53	4300		2.9	2.9	245	0	
COc1ccc2c(c1)CCC1(CNC=N1)C2 (stereo not given)	87	1200										
Cc1cc(C)c2c(c1)CC1(CC2)CN=CN1 (stereo not given)			25	91	66	2900		2.9	2.8	20	5	800
Clc1ccc2c(c1)CC1(CC2)CN=CN1 (stereo not given)			1.15	116	72	5500		2.6	5.8	6.3	0	
